Results as given in paper PMC4153604 (European journal of medicinal chemistry, 2014).

Experiments:
Assay type in all cases: cell-based
[1] = system: BxPC-3 pancreatic cancer cells; test: Cell viability, resazurin assay; settings: 20 µM, 48 h, 5% FBS
How it was run: (§1)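 Cell lines were maintained at 37°C, 5% CO2 to about 80% confluence: BxPC-3 in RPMI 1640, MIA PaCa-2 in DMEM, each with 10% FBS and penicillin/streptomycin. Trypsinized cells were plated at 1 × 10^4/well in 5% FBS medium and treated with 0–20 µM for 48 h. Resazurin (0.02% in DPBS) was added; fluorescence (ex 560/em 590 nm) was read after 2 h. EC50 came from nonlinear regression.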

[2] = system: MIA PaCa-2 pancreatic cancer cells; test: Cell viability, resazurin assay; settings: 20 µM, 48 h, 5% FBS
How it was run: as §1

MIA PaCa-2 cells = test: Apoptosis assay, AO/EB staining; settings: 0.5, 1 and 2 µM, 48 h, 5% FBS
How it was run: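 MIA PaCa-2 cells (5 × 10^4 per chamber-slide well) exposed to test compound at 0.5, 1 and 2 µM for 48 h in medium with 5% FBS. Stained with AO/EB (10 µg/mL each) and imaged by fluorescence microscopy (x40, 480/30 nm excitation). Green intact nuclei scored as viable; orange-red, condensed nuclei as apoptotic. Images representative of triplicate experiments.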

[3] = listed as farnesylthiosalicylamide

In the case of `CC(C)=CCC/C(C)=C/CC/C(C)=C/CSc1ccccc1C(=O)O` [FTS, S-t, t farnesylthiosalicylic acid], the “effect on viability of the cells” value ([1]; listed as salirasib) is reported as “ineffective” and the “effect on viability of the cells” value ([2]; listed as salirasib) is reported as “ineffective”.

`CC(C)=CCC/C(C)=C/CC/C(C)=C/CSc1ccccc1C(N)=O` [FTSA, S-t, t farnesylthiosalicylic amide] was tested, and the “effect on viability of the cells” value [1, 3] was “ineffective” and the “effect on viability of the cells” value [2, 3] was “ineffective”.

`CC(C)=CCC/C(C)=C/CC/C(C)=C/CSC[C@H](NC(=O)CCCCCN1CCN(C)CC1)C(=O)NC1CCCCCCC1` [8e, L-((4-methylpiperazinyl)hexanoyl)-S-(trans, trans-farnesyl) cysteine cyclooctylamide] was tested, and the “mode of cell death (AO/EB staining)” value (MIA PaCa-2 cells) was “signs of apoptosis were observed”.
